According to ChEMBL document CHEMBL1671788, “Discovery, synthesis, and structure-activity relationship development of a series of N-(4-acetamido)phenylpicolinamides as positive allosteric modulators of metabotropic glutamate receptor 4 (mGlu(4)) with CNS exposure in rats” (J Med Chem, 2011):
The source made the active and inactive calls. The rule behind the calls is not given here.

How the values were obtained:
Plasma [1] = experiment: Cmax in Sprague-Dawley rat plasma at 10 mg/kg, sc; type: ADME, organism-based; set-up: dose 10 mg/kg, route subcutaneous; conditions: in vivo
How it was run: (§1)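 Rats dosed subcutaneously at 10 mg/kg as a 10% tween 80 microsuspension. […] In vivo samples were quantified by LC/MS/MS (ESI, positive-mode MRM) after gradient elution on a C18 column.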

Cytochrome P450 2D6 = Cytochrome P450 2D6 (Homo sapiens, UniProt P10635); experiment: Inhibition of human CYP2D6
How it was run: (§2)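 Human liver microsomes (final 0.1 mg/mL) in 0.1 M potassium phosphate, pH 7.4, with a probe cocktail: phenacetin 10 µM (1A2), diclofenac 5 µM (2C9), dextromethorphan 5 µM (2D6) and midazolam 2 µM (3A4). Compound at 100 nM–30 µM final, in duplicate, preincubated 15 min at 37 °C. NADPH (1 mM) reaction ran 8 min, was quenched with cold acetonitrile, and read by LC/MS/MS (MRM). IC50 determined.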

[2] = biological target: Metabotropic glutamate receptor 1 (Rattus norvegicus) (UniProt P23385); experiment: Positive allosteric modulation in rat mGluR1 receptor expressed in HEK293 cells assessed as effect on calcium mobilization at 10 uM relative to glutamate
Metabotropic glutamate receptor 1 (Rattus norvegicus), sequence (P23385 19-1199 limits assumed): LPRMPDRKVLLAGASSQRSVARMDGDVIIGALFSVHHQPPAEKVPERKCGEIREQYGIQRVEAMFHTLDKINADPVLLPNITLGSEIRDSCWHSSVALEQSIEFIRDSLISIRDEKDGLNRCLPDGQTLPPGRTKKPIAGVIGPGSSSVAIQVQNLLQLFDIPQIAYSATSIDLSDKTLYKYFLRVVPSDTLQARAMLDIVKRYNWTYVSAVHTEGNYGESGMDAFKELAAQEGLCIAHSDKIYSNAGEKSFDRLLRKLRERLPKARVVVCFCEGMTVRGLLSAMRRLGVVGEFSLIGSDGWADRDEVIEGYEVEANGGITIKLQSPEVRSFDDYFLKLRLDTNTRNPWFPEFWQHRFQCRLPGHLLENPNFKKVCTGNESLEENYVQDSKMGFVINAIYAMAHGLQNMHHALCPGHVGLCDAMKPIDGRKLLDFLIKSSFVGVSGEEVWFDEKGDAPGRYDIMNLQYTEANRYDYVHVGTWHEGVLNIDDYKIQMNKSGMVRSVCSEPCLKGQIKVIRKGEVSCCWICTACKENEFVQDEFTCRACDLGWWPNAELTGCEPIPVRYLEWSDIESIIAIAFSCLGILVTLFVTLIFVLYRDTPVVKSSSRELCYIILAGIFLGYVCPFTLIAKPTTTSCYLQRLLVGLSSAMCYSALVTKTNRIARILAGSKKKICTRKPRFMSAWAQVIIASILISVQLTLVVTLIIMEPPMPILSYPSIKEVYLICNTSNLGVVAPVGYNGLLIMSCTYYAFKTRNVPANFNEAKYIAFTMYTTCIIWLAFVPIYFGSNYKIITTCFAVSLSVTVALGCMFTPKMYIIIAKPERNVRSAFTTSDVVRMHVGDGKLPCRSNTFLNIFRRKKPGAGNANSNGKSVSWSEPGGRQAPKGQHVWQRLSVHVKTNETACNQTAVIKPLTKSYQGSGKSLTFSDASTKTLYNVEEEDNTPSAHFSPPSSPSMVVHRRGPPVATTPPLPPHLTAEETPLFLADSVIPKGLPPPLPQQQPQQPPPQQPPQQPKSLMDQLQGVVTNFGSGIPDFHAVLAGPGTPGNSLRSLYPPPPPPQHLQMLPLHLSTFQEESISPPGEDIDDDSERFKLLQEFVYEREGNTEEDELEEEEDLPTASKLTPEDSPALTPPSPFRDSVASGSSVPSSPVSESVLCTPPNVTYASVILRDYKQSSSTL

[3] = Plasma protein binding in Sprague-Dawley rat; type: ADME, cell-free; conditions: read-out: PPB
How it was run: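 Equilibrium dialysis of compound spiked into rat plasma against 25 mM phosphate buffer, pH 7.4. Dialysis ran 4 h at 37 °C with shaking. Both chambers were matrix-matched, extracted with cold acetonitrile and quantified by LC/MS/MS. Triplicate within one plate.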

[4] = Cmax in Sprague-Dawley rat brain at 10 mg/kg, sc; type: ADME, organism-based; set-up: dose 10 mg/kg, route subcutaneous; how it was run: as §1
[5] = biological target: Metabotropic glutamate receptor 6 (Rattus norvegicus) (UniProt P35349); experiment: Positive allosteric modulation in rat mGluR6 receptor expressed in HEK293 cells assessed as effect on thallium flux at 10 uM relative to glutamate; type: cell-based
Metabotropic glutamate receptor 6 (Rattus norvegicus), sequence (P35349 whole entry): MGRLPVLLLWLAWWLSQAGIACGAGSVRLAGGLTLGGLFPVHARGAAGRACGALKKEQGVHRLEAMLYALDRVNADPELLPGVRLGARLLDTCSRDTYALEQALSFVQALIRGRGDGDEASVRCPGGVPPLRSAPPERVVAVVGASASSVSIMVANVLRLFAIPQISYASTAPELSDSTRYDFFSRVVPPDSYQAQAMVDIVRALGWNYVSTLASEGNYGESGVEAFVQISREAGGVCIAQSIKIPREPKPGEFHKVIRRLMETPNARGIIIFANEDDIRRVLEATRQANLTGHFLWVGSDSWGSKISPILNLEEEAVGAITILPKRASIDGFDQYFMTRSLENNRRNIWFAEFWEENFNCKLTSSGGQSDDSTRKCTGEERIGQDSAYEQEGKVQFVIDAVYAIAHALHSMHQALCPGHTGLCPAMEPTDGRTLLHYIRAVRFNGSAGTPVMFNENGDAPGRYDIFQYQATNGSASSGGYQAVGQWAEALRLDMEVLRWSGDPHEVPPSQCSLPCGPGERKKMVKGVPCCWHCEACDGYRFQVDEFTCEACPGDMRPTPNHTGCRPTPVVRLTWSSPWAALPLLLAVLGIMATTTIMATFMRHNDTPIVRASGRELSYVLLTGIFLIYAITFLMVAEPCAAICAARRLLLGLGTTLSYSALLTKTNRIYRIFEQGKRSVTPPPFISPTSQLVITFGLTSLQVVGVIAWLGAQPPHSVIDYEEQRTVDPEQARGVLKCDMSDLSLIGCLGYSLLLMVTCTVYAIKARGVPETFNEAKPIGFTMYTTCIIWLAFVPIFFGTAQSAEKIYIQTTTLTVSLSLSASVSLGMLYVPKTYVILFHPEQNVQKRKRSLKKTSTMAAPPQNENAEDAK

in vivo [6] = conditions: Sprague-Dawley, rat, sc, 10 mg/kg
[7] = biological target: Metabotropic glutamate receptor 4 (Rattus norvegicus) (UniProt P31423); experiment: Positive allosteric modulation of rat mGluR4 expressed in CHO cells coexpressing Gqi5 assessed as calcium mobilization relative to PHCCC; type: functional, cell-based
Cytochrome P450 2C9 = Cytochrome P450 2C9 (Homo sapiens, UniProt P11712); experiment: Inhibition of human CYP2C9; how it was run: as §2
Cytochrome P450 2C9, sequence (P11712 whole entry): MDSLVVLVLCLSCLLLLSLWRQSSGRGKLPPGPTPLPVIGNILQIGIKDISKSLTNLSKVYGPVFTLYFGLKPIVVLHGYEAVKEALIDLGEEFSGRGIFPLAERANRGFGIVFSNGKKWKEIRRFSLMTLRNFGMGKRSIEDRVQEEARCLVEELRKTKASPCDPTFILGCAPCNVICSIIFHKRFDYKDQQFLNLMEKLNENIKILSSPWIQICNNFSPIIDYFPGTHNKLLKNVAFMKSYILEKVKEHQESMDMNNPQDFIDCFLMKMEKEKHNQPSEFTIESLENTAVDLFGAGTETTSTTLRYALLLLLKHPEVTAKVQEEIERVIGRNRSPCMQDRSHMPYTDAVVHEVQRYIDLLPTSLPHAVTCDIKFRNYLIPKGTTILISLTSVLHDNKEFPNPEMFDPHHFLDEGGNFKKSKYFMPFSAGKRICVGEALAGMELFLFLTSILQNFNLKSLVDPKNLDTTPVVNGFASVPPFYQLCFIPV

Cytochrome P450 1A2 = biological target: T1, Cytochrome P450 1A2 (Homo sapiens, UniProt P05177); experiment: Inhibition of human CYP1A2; how it was run: as §2
T1 sequence (P05177 whole entry): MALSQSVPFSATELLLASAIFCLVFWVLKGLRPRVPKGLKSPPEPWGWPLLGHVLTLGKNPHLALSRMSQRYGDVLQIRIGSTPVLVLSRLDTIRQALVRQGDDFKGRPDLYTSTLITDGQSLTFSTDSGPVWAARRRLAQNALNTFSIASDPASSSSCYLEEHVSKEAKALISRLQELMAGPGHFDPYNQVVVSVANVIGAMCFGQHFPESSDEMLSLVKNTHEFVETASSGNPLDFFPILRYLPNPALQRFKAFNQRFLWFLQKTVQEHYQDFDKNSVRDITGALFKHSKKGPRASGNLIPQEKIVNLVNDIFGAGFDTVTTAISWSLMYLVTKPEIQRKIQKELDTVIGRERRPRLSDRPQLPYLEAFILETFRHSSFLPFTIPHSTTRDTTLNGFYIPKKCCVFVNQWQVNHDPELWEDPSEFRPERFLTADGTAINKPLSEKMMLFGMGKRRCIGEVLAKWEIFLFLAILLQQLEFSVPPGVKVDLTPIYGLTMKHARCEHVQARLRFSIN

[8] = AUC in Sprague-Dawley rat plasma at 10 mg/kg, sc; type: ADME, organism-based; set-up: dose 10 mg/kg, route subcutaneous
[9] = biological target: Metabotropic glutamate receptor 4 (Homo sapiens, UniProt Q14833); experiment: Positive allosteric modulation of human mGluR4 expressed in CHO cells coexpressing Gqi5 assessed as calcium mobilization relative to PHCCC; type: functional, cell-based
How it was run: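 CHO cells stably expressing human mGlu4 with Gqi5 were plated at 30,000 cells/well and grown overnight. Cells were loaded with 1 µM Fluo-4 AM for 45 min at 37 °C in HBSS/HEPES/2.5 mM probenecid buffer. […] Ca2+ fluorescence was read (ex 470, em 540 nm). Curves were fitted with a four-parameter logistic; ≥3 independent runs in triplicate.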

[10] = biological target: Metabotropic glutamate receptor 3 (Rattus norvegicus) (UniProt P31422); experiment: Positive allosteric modulation in rat mGluR3 receptor expressed in HEK293 cells assessed as effect on thallium flux at 10 uM relative to glutamate; type: cell-based
How it was run: (§3)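 HEK-293 cells co-expressing the rat receptor and GIRK channels, plated at 15,000 cells/well overnight, then loaded with BTC-AM (1.7 µM) for 1 h at room temperature. Vehicle or compound at 10 µM final was added, and 2.5 min later a full glutamate concentration-response was given in thallium-containing buffer. Thallium flux was read by fluorescence and the leftward or rightward shift of the glutamate curve recorded.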

Plasma [11] = experiment: AUC in Sprague-Dawley rat brain at 10 mg/kg, sc; type: ADME, organism-based; set-up: dose 10 mg/kg, route subcutaneous; conditions: in vivo
[12] = biological target: Metabotropic glutamate receptor 5 (Rattus norvegicus) (UniProt P31424); experiment: Positive allosteric modulation in rat mGluR5 receptor expressed in HEK293 cells assessed as effect on calcium mobilization at 10 uM relative to glutamate
Metabotropic glutamate receptor 5 (Rattus norvegicus), sequence (P31424 21-1203 limits assumed): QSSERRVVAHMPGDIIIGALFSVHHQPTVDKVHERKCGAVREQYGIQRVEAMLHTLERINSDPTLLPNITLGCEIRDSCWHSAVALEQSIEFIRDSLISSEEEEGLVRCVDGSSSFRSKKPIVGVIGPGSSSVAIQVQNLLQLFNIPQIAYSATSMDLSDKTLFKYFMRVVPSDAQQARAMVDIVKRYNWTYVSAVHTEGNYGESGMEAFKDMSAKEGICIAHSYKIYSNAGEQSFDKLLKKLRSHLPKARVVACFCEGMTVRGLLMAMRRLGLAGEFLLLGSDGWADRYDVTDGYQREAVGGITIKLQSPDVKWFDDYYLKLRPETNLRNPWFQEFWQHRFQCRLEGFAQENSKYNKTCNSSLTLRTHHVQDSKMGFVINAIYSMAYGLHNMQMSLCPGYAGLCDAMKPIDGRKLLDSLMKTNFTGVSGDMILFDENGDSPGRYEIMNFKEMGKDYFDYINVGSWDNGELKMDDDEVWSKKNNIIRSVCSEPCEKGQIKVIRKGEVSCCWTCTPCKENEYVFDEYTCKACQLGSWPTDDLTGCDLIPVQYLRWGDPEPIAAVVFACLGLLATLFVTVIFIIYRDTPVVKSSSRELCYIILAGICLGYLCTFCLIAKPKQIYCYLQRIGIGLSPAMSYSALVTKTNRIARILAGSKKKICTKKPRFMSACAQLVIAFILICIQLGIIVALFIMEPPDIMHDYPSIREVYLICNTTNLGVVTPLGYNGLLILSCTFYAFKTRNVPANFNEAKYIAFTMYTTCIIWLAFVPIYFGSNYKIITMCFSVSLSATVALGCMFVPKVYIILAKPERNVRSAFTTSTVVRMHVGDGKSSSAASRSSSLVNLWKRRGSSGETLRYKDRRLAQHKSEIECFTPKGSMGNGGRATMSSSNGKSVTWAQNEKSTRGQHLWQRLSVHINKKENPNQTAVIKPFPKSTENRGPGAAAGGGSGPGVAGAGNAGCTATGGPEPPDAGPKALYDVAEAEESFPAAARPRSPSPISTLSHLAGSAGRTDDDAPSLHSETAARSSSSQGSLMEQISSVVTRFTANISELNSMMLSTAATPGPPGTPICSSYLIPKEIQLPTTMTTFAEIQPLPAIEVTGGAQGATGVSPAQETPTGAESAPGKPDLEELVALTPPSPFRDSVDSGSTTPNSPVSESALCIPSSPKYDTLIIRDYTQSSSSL

[13] = biological target: Metabotropic glutamate receptor 2 (Rattus norvegicus) (UniProt P31421); experiment: Positive allosteric modulation in rat mGluR2 receptor expressed in HEK293 cells assessed as effect on thallium flux at 10 uM relative to glutamate; type: cell-based; how it was run: as §3
Metabotropic glutamate receptor 2 (Rattus norvegicus), sequence (P31421 19-872 limits assumed): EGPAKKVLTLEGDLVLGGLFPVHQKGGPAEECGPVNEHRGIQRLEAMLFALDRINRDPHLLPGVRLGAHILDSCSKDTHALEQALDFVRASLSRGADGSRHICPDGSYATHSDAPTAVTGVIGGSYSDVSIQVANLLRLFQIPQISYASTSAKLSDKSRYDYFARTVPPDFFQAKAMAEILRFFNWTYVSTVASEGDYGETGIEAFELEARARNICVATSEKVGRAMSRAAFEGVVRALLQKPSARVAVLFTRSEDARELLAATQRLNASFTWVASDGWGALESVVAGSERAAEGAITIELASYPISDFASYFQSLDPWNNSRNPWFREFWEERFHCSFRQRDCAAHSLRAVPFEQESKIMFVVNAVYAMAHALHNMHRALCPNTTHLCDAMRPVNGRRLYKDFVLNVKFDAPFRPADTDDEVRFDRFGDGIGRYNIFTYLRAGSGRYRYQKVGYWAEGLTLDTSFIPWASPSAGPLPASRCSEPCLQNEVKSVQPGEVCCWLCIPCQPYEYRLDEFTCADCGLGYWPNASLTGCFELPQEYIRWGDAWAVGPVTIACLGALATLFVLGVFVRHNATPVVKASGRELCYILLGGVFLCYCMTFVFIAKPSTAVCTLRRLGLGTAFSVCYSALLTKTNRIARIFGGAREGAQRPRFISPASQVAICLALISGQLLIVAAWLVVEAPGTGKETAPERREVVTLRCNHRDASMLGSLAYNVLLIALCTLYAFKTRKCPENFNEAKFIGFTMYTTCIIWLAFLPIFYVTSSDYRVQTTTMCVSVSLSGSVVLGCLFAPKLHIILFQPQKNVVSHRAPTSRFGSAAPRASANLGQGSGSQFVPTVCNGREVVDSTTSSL

Cytochrome P450 3A4 = Cytochrome P450 3A4 (Homo sapiens, UniProt P08684); experiment: Inhibition of human CYP3A4; how it was run: as §2
Cytochrome P450 3A4, sequence (P08684 whole entry): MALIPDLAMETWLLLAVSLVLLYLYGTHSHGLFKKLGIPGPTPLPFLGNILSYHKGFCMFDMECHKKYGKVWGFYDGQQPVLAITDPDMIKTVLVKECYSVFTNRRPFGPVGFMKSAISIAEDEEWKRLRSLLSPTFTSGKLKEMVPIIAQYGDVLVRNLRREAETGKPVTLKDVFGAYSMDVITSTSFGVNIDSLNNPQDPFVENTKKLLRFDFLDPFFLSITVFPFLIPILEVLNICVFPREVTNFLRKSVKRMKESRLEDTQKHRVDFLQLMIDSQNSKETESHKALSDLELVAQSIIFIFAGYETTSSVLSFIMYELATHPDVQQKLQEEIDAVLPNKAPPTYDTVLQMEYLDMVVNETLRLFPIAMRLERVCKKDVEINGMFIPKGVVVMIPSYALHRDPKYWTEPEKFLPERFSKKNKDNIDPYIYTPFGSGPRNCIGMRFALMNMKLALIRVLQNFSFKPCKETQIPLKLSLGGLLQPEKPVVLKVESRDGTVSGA

in vivo [14] = conditions: Sprague-Dawley, rat, brain/plasma, iv, 1 mg/kg
[15] = biological target: Metabotropic glutamate receptor 4 (Rattus norvegicus, UniProt P31423); experiment: Positive allosteric modulation of rat mGluR4 expressed in CHO cells coexpressing Gqi5 assessed as calcium mobilization; type: functional, cell-based; conditions: read-out: EC50

O=C(Nc1ccc(NC(=O)c2ccccc2Cl)c(Cl)c1)c1ccccn1
Cmax (Plasma [1]): 198.1 ng/mL | INH (Cytochrome P450 2D6): 13.1 µM | Activity [2]: inactive | fraction unbound [3]: < 0.005 | Cmax [4]: 163 ng/g | Activity [5]: inactive | Tmax (in vivo [6]): 30 min | Activity [7]: 128% | INH (Cytochrome P450 2C9): 11.8 µM | INH (Cytochrome P450 1A2): > 30 µM | AUC(0-t) [8]: 658 ng·h/mL | Activity [9]: 77.9% | Activity [10]: inactive | AUC (Plasma [11]): 681 ng·h/g | Activity [12]: inactive | Activity [13]: inactive | INH (Cytochrome P450 3A4): > 30 µM | Kp (in vivo [14]): 1.04 | EC50 [15]: 570 nM
